Source: PubChem BioAssay
The list is not random: actives were taken first. Their share in the collection is about 3.4%.
IMP-1 inh-1: IMP-1 metallo-beta-lactamase inhibitors, primary screen, biochemical, epi-absorbance readout, Pseudomonas aeruginosa enzyme. actives 0.45% (n = 290,000). inhibition, % at 5.6 µM. purified IMP-1, nitrocefin hydrolysis, epi-absorbance fluorescence;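 active means inhibition above the mean plus 3 SD of all compounds in the same screening run, cut at about 4.5% in these data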;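 further: 0% = IMP-1 with DMSO and 100% = DMSO wells lacking enzyme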
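System: Purified IMP-1 | Read-out basis: Percent enzyme inhibition | Controls: IMP-1 with DMSO as 0%, enzyme-free DMSO as 100% | Replicates: One well per compound | Doses: 5.6 µM nominal single concentration | Detection: Epi-absorbance fluorescence, 480 nm excitation, 530 nm emission | Incubation: 25 °C, 15 min preincubation, 25 min reaction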
ANO1 activ: TMEM16A chloride channel activators or potentiators, primary screen, cell-based, HTS; Anoctamin-1 (Mus musculus), Q8BHY3; HEK293 TMEM16A/YFP-H148Q/I152L, iodide quench fluorescence; active compounds read low; B-score at 10 µM; actives 0.3% (n = 340,000); AID 623877, 2012;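 active means fluorescence-ratio B-score plate-corrected deviation score at least 3 library SD below zero, with starting fluorescence score within 5 deviations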;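 further: channel opened by trigger with iodide after compound preincubation; score built on the fluorescence ratio of max minus min over baseline; more negative score means more quench and so TMEM16A activation or potentiation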
Target sequence (Q8BHY3 whole entry, looked up): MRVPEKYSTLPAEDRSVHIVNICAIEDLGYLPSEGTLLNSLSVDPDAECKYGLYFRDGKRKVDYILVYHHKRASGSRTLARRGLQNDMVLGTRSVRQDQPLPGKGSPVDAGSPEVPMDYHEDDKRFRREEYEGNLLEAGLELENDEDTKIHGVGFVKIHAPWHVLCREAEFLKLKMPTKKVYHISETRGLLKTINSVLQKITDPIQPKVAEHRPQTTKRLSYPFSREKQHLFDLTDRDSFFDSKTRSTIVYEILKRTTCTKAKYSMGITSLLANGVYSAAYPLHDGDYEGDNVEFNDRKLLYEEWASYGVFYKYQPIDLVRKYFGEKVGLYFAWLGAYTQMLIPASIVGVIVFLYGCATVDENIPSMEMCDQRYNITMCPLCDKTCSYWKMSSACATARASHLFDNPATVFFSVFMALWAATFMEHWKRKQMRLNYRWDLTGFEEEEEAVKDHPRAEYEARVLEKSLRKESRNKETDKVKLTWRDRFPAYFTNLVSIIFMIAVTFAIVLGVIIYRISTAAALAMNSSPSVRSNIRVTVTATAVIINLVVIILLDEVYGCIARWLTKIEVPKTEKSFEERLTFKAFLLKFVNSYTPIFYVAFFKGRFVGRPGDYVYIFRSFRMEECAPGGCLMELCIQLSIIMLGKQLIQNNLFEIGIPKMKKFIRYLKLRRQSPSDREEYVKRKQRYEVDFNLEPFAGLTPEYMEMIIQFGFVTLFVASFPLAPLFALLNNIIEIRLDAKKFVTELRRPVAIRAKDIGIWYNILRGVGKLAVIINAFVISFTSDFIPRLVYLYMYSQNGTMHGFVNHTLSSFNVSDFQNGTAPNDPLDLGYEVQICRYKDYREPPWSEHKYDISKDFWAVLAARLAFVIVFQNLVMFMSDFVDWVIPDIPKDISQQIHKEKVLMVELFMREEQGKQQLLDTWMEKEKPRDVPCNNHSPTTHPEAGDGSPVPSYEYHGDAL
VIM-2 inhibitor: VIM-2 metallo-beta-lactamase inhibitors, primary screen, biochemical, epi-absorbance readout, Pseudomonas aeruginosa enzyme | purified VIM-2, nitrocefin hydrolysis, epi-absorbance fluorescence | inhibition, % at 5.6 µM | actives 0.89% (n = 290,000);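 active means inhibition above the mean of all tested compounds plus 3 SD, cutoff set per screening run, cut at about 7.5% in these data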;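 further: red hydrolysis product quenches plate fluorescence so inhibitors raise well fluorescence; 0% = enzyme with DMSO and 100% = DMSO without enzyme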
CHT block: inhibitors of human choline transporter CHT; High affinity choline transporter 1 (Homo sapiens), Q9GZV3; CHT-expressing cells, membrane potential dye, choline response; active compounds read low; B-score at 10 µM; actives 0.86% (n = 310,000); AID 488975, 2010;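 active means B-score over 3 SD under the library average, and starting fluorescence ratio not unusually high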;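 further: choline stimulus applied at its EC90 after an EC20 pre-addition; B-score computed on integrated fluorescence ratio after choline addition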
CHT allo act: CHT positive allosteric modulators, primary screen, cell-based, membrane potential dye, choline EC20; High affinity choline transporter 1 (Homo sapiens), Q9GZV3; CHT-expressing cells; active compounds read high; LV-AA mutant CHT in HEK293 cells; B-score at 10 µM; actives 0.49% (n = 310,000); AID 488977, 2010;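 active means initial fluorescence not abnormally high and integrated response B-score, plate-corrected, over 3 SD above library mean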
TMEM16A inh: TMEM16A chloride channel inhibitors, primary screen, cell-based, HTS; Anoctamin-1 (Mus musculus), Q8BHY3; HEK293 TMEM16A/YFP iodide influx fluorescence, ionomycin; normalized B-score (activity score, 25-100; higher = stronger inhibition) at 10 µM; actives 1.2% (n = 310,000); AID 588511, 2011;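 active means ratio plate-corrected score three or more library SD toward inhibition, starting fluorescence score within five deviations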;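 further: score derived from kinetic fluorescence span divided by baseline fluorescence per well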
IMP-1 inh-2: IMP-1 metallo-beta-lactamase inhibitors, confirmation, selectivity assay for selective VIM-2 inhibitor project, biochemical, epi-absorbance readout, triplicate. shares compounds with VIM-2 inhibitor. purified IMP-1, nitrocefin hydrolysis, epi-absorbance fluorescence. inhibition, % at 5.6 µM. 1,300 tested, under 10 active. AID 1856, 2009; call rule not given here;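 further: 0% = enzyme with vehicle and 100% = vehicle without enzyme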
VIM-2 FRET inh: VIM-2 inhibitors in FRET format, confirmation, artefact control for selective VIM-2 inhibitor project, biochemical, epi-absorbance artifact exclusion; shares compounds with VIM-2 inhibitor; purified VIM-2, CCF2 FRET substrate hydrolysis; AID 1857, 2009; inhibition, % at 5.6 µM; actives 23% (n = 1,300);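 active means inhibition above the mean of all tested compounds plus 3 SD, cut at about 19% in these data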;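 further: 0% = VIM-2 plus DMSO and 100% = no enzyme wells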
TEM-1 inh: TEM-1 serine beta-lactamase inhibitors, counter-screen for VIM-2 inhibitor project, biochemical, epi-absorbance, HTS. shares compounds with VIM-2 inhibitor. Purified TEM-1, nitrocefin hydrolysis, epi-absorbance fluorescence. inhibition, % at 5.6 µM. actives 3% (n = 1,300);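 active means inhibition above that campaign's mean inhibition plus 3 SD, cut at about 0.46% in these data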;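 further: 0% = TEM-1 with DMSO and 100% = TEM-1 with 100 µM potassium clavulanate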
VIM-2 inh conf: VIM-2 metallo-beta-lactamase inhibitors, confirmation, biochemical, epi-absorbance, hits shared with IMP-1 screen; actives 96% (n = 1,300); inhibition, % at 5.6 µM; AID 2187, 2009; purified VIM-2, nitrocefin hydrolysis; shares compounds with VIM-2 inhibitor;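 active means inhibition of the VIM-2 beta-lactamase enzyme above about 11% from the earlier first-round screen, limit read from the data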;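 further: 0% = VIM-2 with DMSO and 100% = buffer wells without enzyme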
* marks the source's active call; other numbers are inactive results.

Results for COc1ccc(C2=Nn3c(nnc3-c3ccncc3)SC2)cc1 ?
IMP-1 inh-1: -1; ANO1 activ: inactive; VIM-2 inhibitor: 21*; CHT block: inactive; CHT allo act: inactive; TMEM16A inh: inactive; IMP-1 inh-2: -3; VIM-2 FRET inh: 4; TEM-1 inh: -6; VIM-2 inh conf: 42*

What do the screens show for `Nc1nc(NCCCN2CCOCC2)nc(Nc2ccccc2F)c1[N+](=O)[O-]`?
IMP-1 inh-1: -4; ANO1 activ: inactive; VIM-2 inhibitor: 29*; CHT block: inactive; CHT allo act: inactive; TMEM16A inh: inactive; IMP-1 inh-2: -3; VIM-2 FRET inh: 2; TEM-1 inh: -11; VIM-2 inh conf: 51*

How did CN(C(=O)CSc1nc2ccccc2c(=O)n1-c1ccc(F)cc1F)C1CCS(=O)(=O)C1 (stereo unspecified) do in these assays?
ANO1 activ: inactive

What do the screens show for `Cc1ccc2nsnc2c1NC(=O)c1ccc([N+](=O)[O-])o1`?
IMP-1 inh-1: -3; ANO1 activ: inactive; VIM-2 inhibitor: -3; CHT block: inactive; CHT allo act: inactive; TMEM16A inh: inactive

How did CN1CCN(c2ccccc2NC(=O)c2sc3ccccc3c2Cl)CC1 do in these assays?
IMP-1 inh-1: -2; ANO1 activ: inactive; VIM-2 inhibitor: 16*; CHT block: inactive; CHT allo act: inactive; TMEM16A inh: inactive; IMP-1 inh-2: -2; VIM-2 FRET inh: 0; TEM-1 inh: -7; VIM-2 inh conf: 39*

What do the screens show for `COc1ccc(CCNC(=O)c2cc3c(=O)n4ccccc4nc3n(CCN3CCOCC3)c2=N)cc1`?
IMP-1 inh-1: -2; ANO1 activ: inactive; VIM-2 inhibitor: 3; CHT block: inactive; CHT allo act: inactive; TMEM16A inh: inactive

How did Fc1ccc(Nc2c3c(nc4ccccc24)CCC3)cc1 do in these assays?
IMP-1 inh-1: -6; ANO1 activ: inactive; VIM-2 inhibitor: -1; CHT block: inactive; CHT allo act: inactive; TMEM16A inh: inactive

What do the screens show for `CN1CCN(c2ccc(Nc3ccnc4cc(Cl)ccc34)cc2)CC1`?
IMP-1 inh-1: 2; ANO1 activ: inactive; VIM-2 inhibitor: 87*; CHT block: inactive; CHT allo act: inactive; TMEM16A inh: inactive; IMP-1 inh-2: -2; VIM-2 FRET inh: -10; TEM-1 inh: -6; VIM-2 inh conf: 88*

How did Cc1nc(C)c(C(=O)OCC(=O)NCc2ccccc2)s1 do in these assays?
ANO1 activ: inactive

Results for CCCS(=O)(=O)N1CCN(C2CCC(C)CC2)CC1 (stereo unspecified) ?
IMP-1 inh-1: -1; ANO1 activ: inactive; VIM-2 inhibitor: -8; CHT block: inactive; CHT allo act: inactive; TMEM16A inh: inactive

How did CCOC(=O)c1ccc2ncc(C(=O)OCC)c(NCCCN3CCOCC3)c2c1 do in these assays?
IMP-1 inh-1: -4; ANO1 activ: inactive; VIM-2 inhibitor: 26*; CHT block: inactive; CHT allo act: inactive; TMEM16A inh: inactive; IMP-1 inh-2: -3; VIM-2 FRET inh: 0; TEM-1 inh: -6; VIM-2 inh conf: 53*

What do the screens show for `Cc1cc(C)cc(Nc2c3c(nc4ncnn24)CCC3)c1`?
IMP-1 inh-1: -3; ANO1 activ: inactive; VIM-2 inhibitor: 32*; CHT block: inactive; CHT allo act: inactive; TMEM16A inh: inactive; IMP-1 inh-2: -2; VIM-2 FRET inh: 0; TEM-1 inh: -6; VIM-2 inh conf: 48*

What do the screens show for `Cc1cc(NC(=O)CSCC(=O)OCc2nnc(-c3ccc(F)cc3)o2)no1`?
ANO1 activ: inactive

How did O=C(O)c1csc(-n2nc(-c3ccccc3)cc2C(F)(F)F)n1 do in these assays?
IMP-1 inh-1: -4; ANO1 activ: inactive; VIM-2 inhibitor: 36*; CHT block: inactive; CHT allo act: inactive; TMEM16A inh: inactive; IMP-1 inh-2: -3; VIM-2 FRET inh: -1; TEM-1 inh: -5; VIM-2 inh conf: 6

Results for CCOC(=O)N1CCN(C(=O)C(C)N(c2ccccc2)S(C)(=O)=O)CC1 (stereo unspecified) ?
IMP-1 inh-1: -3; ANO1 activ: inactive; VIM-2 inhibitor: -2; CHT block: inactive; CHT allo act: inactive; TMEM16A inh: inactive

Results for CCN1C(=O)/C(=C2\SC(=S)N(CC3CCCO3)C2=O)c2ccccc21 (stereo unspecified) ?
IMP-1 inh-1: 0; VIM-2 inhibitor: -1

How did CC(=O)Nc1cccc(NC(=O)c2c(-c3c(Cl)cccc3Cl)noc2C)c1 do in these assays?
IMP-1 inh-1: -1; ANO1 activ: inactive; VIM-2 inhibitor: -1; CHT block: inactive; CHT allo act: inactive; TMEM16A inh: inactive

Results for CNC(C)C#Cc1ccc2c(=O)c3c(OC)cccc3oc2c1 (stereo unspecified) ?
IMP-1 inh-1: 1; VIM-2 inhibitor: 14*; CHT block: inactive; CHT allo act: inactive; TMEM16A inh: inactive; IMP-1 inh-2: -2; VIM-2 FRET inh: 1; TEM-1 inh: -5; VIM-2 inh conf: 31*
